{"source": "ChEMBL document CHEMBL1221207", "about": "“Expanding the promiscuity of a natural-product glycosyltransferase by directed evolution” (Nat Chem Biol, 2007)", "key": {"[1]": {"system": "T1, Oleandomycin glycosyltransferase (Streptomyces antibioticus), Q53685 [P67T]", "T1 sequence (whole entry)": "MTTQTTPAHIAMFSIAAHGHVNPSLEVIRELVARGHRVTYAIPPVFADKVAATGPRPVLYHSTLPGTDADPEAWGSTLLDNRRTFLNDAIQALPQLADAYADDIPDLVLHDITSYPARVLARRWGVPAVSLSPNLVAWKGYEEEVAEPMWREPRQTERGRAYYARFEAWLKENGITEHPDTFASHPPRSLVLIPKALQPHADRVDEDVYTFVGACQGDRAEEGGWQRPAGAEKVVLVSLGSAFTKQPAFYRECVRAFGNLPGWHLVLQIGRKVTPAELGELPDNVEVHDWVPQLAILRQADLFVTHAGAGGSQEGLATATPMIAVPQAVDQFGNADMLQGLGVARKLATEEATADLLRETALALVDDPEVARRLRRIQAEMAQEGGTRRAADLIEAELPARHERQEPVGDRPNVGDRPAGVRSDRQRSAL", "experiment": "Activity of Streptomyces antibioticus OleD P67T mutant assessed as as rate of glucoside formation measured as nanomoles of product formed per minute per mg of enzyme"}, "[2]": {"system": "T2, Oleandomycin glycosyltransferase (Streptomyces antibioticus), Q53685 [P67T,S132F,A242V]", "T2 sequence (whole entry)": "T1 sequence (whole entry) with S132F, A242V", "experiment": "Activity of Streptomyces antibioticus OleD P67T/S132F/A242V mutant assessed as conversion rate of compound to produce glucoside 3 using NDP sugar […] after 3 hrs by HPLC", "summary_of_the_method": "(§1)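 End-point donor-specificity assay with purified OleD enzyme. Percentage conversion was read after 3 h. Quenched reactions were run by reverse-phase C18 HPLC with a 10–90% CH3CN gradient in 0.1% formic acid/H2O over 20 min at 1 ml min–1, with detection at 254 nm. Products were identified by LC-MS, by comparison to standards where available, and by fluorescence.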"}, "[3]": {"system": "T3, Oleandomycin glycosyltransferase (Streptomyces antibioticus), Q53685 [A242V]", "T3 sequence (whole entry)": "T1 sequence (whole entry) with T67P, A242V", "experiment": "Activity of Streptomyces antibioticus OleD A242V mutant assessed as as rate of glucoside formation measured as nanomoles of product formed per minute per mg of enzyme"}, "[4]": {"molecular_target": "T4, Oleandomycin glycosyltransferase (Streptomyces antibioticus) (UniProt Q53685)", "T4 sequence (whole entry)": "T1 sequence (whole entry) with T67P", "experiment": "Activity of Streptomyces antibioticus OleD […] mutant assessed as as rate of glucoside formation measured as nanomoles of product formed per minute per mg of enzyme"}, "[5]": {"system": "T3, Oleandomycin glycosyltransferase (Streptomyces antibioticus), Q53685 [A242V]", "experiment": "Activity of Streptomyces antibioticus OleD A242V mutant assessed as conversion rate of compound to produce glucoside 3 using NDP sugar donor UDP-xylose after 3 hrs by HPLC", "summary_of_the_method": "as §1"}, "[6]": {"system": "T3, Oleandomycin glycosyltransferase (Streptomyces antibioticus), Q53685 [A242V]", "experiment": "Activity of Streptomyces antibioticus OleD A242V mutant assessed as conversion rate of compound to produce glucoside 3 using NDP sugar donor UDP-6-azido-glucose after 3 hrs by HPLC", "summary_of_the_method": "as §1"}, "[7]": {"system": "T5, Oleandomycin glycosyltransferase (Streptomyces antibioticus), Q53685 [S132F]", "T5 sequence (whole entry)": "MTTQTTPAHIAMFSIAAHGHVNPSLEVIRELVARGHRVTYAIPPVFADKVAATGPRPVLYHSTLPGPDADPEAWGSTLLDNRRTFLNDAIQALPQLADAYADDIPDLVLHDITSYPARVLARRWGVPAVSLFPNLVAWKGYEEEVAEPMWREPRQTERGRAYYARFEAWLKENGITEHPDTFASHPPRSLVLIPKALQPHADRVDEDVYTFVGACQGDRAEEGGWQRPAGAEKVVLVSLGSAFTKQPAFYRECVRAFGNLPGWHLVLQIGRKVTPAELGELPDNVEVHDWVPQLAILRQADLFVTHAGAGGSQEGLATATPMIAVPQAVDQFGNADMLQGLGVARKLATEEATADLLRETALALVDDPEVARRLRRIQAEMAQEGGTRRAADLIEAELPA", "experiment": "Activity of Streptomyces antibioticus OleD S132F mutant assessed as conversion rate of compound to produce glucoside 3 using NDP sugar donor UDP-glucose after 3 hrs by HPLC", "summary_of_the_method": "as §1"}, "[8]": {"system": "T1, Oleandomycin glycosyltransferase (Streptomyces antibioticus), Q53685 [P67T]", "experiment": "Activity of Streptomyces antibioticus OleD P67T mutant assessed as conversion rate of compound to produce glucoside 3 using NDP sugar donor UDP-xylose after 3 hrs by HPLC", "summary_of_the_method": "as §1"}, "[9]": {"system": "T3, Oleandomycin glycosyltransferase (Streptomyces antibioticus), Q53685 [A242V]", "experiment": "Activity of Streptomyces antibioticus OleD A242V mutant assessed as conversion rate of compound to produce glucoside 3 using NDP sugar donor UDP-6-deoxy-glucose after 3 hrs by HPLC", "summary_of_the_method": "as §1"}}, "note": "Substitutions are numbered along the chain they refer to.", "data": [{"smiles": "Cc1cc(=O)oc2cc(O)ccc12", "values": [{"measurement": "Activity", "setting": "[1]", "result": 15.7, "unit": "nmol/min"}, {"measurement": "Activity", "setting": "[2]", "result": 21, "unit": "%"}, {"measurement": "Activity", "setting": "[3]", "result": 5.4, "unit": "nmol/min"}, {"measurement": "Activity", "setting": "[4]", "result": 6.3, "unit": "nmol/min"}, {"measurement": "Activity", "setting": "[5]", "result": 2, "unit": "%"}, {"measurement": "Activity", "setting": "[6]", "result": 2, "unit": "%"}, {"measurement": "Activity", "setting": "[7]", "result": 48, "unit": "%"}, {"measurement": "Activity", "setting": "[8]", "result": 2, "unit": "%"}, {"measurement": "Activity", "setting": "[9]", "result": 6, "unit": "%"}]}]}
